For data set [1], the system named is Cytomegalovirus. As to the kind of experiment: Antiviral activity against Cytomegalovirus AD169 infected in HEL cells assessed as reduction in virus plaque formation. The class given is functional, cell-based. In a few lines:
(§1)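 Confluent HEL fibroblast cultures infected with 100 PFU of HCMV and kept with varying compound concentrations. Plaques scored once plaque formation was complete in untreated infected controls.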

Data set [2] concerns Cytomegalovirus. As to the kind of experiment: Antiviral activity against Cytomegalovirus Davis infected in HEL cells assessed as reduction in virus plaque formation. The class given is functional, cell-based. The essentials:
as §1

Data set [3] can be described thus: (§2) Cytotoxicity against HEL cells infected with Cytomegalovirus assessed as alteration in cell morphology by microscopic method. The class given is cell-based. The note with it: human, HEL cells infected with Cytomegalovirus. In a few lines: (§3)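 In the HEL cultures used for the antiviral assays, cell morphology was examined microscopically across varying compound concentrations. MCC is the minimum concentration causing a microscopically detectable alteration of cell morphology.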

Another data set relates to CCRF-CEM. In words: Anti-proliferative activity against human CEM cells measured after 72 hrs by coulter counter method. Format: ADME, cell-based. The essentials:
(§4)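 Cells at 300,000–500,000 cells/mL, combined 1:1 by volume with compound dilutions, incubated at 37 °C: L1210 for two days, CEM for three days, HeLa for four days. Cells counted by Coulter counter.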

Data set [4] in a line: (§5) Cytotoxicity against HEL cells infected with Varicella-Zoster virus assessed as alteration in cell morphology by microscopic method. Format: cell-based. The note with it: human, HEL cells infected with Varicella-Zoster virus. In a few lines:
as §3

The test system of data set [5] is HEL. In words: Cytotoxicity against HEL cells infected with Varicella-Zoster virus assessed as growth inhibition. The class given is cell-based. The note with it: human, hel.
Data set [6] has as its system Human alphaherpesvirus 3. In words: Antiviral activity against thymidine kinase expressing Varicella-Zoster virus OKA infected in HEL cells assessed as reduction in virus plaque formation. The class given is functional, cell-based, strain Oka vaccine. The essentials:
(§6)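 Confluent HEL fibroblast cultures were infected with VZV at an input of 100 PFU and incubated with varying compound concentrations. Plaques were counted once plaque formation was complete in untreated infected controls.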

Data set [7] has as its system HeLa. As to the kind of experiment: Anti-proliferative activity against human HeLa cells measured after 72 hrs by coulter counter method. Format: ADME, cell-based.
The next data set concerns L1210. As to the kind of experiment: Anti-proliferative activity against mouse L1210 cells measured after 48 hrs by coulter counter method. Format: ADME, cell-based. In a few lines:
as §4

Data set [8] has as its system Human alphaherpesvirus 3. In words: Antiviral activity against thymidine kinase deficient Varicella-Zoster virus 07-1 infected in HEL cells assessed as reduction in virus plaque formation. The class given is functional, cell-based. In a few lines: as §6
Another data set concerns HMEC-1. In words: Anti-proliferative activity against HMEC1 cells by coulter counter method. The class given is ADME, cell-based, Homo sapiens. In a few lines:
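HMEC-1 cells at 300,000–500,000 cells/mL, mixed 1:1 by volume with serial dilutions of test compound, incubated at 37 °C. Cell number counted by Coulter counter.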

Data set [9] has as its system HeLa. As to the kind of experiment: Anti-proliferative activity against human HeLa cells measured after 4 days by coulter counter method. Format: ADME, cell-based. In a few lines:
as §4

Data set [10] has as its system HEL. Described as §2. The class given is cell-based. The note with it: human, hel. In a few lines: as §3
Data set [11] has as its system HEL. The description is as §5. The class given is cell-based. The note with it: human, hel. In a few lines: as §3
Data set [12] concerns HEL. As to the kind of experiment: Cytotoxicity against HEL cells infected with Cytomegalovirus assessed as growth inhibition. The class given is cell-based. The note with it: human.
Where [13] appears, read: Human betaherpesvirus 5, AD169, HEL.
[14] abbreviates: Human betaherpesvirus 5, Davis, HEL.
The mark [15] stands for this setting: Human alphaherpesvirus 3, strain Oka vaccine, HEL.
Where [16] appears, read: Human alphaherpesvirus 3, 07-1, HEL.

Bounds are passed on as bounds.

In general, EC50 refers to the concentration needed to bring the measured effect to its halfway point. By IC50 is commonly meant the point on the concentration scale where inhibition reaches its midpoint. Read a low IC50 as greater potency. Broadly, the CC50 is the concentration that lowers cell viability or growth by half. Regarding `CCOP(=O)(OCC)[C@@H]1C[C@@H](Cn2c(=O)n(C(=O)c3ccccc3)c(=O)c3ccccc32)ON1C`, the EC50 in the data set on Cytomegalovirus [1] (setting [13]) is > 100 µM; with Cytomegalovirus [2] (setting [14]), > 100 µM; in the data set on Human alphaherpesvirus 3 [6] (setting [15]), 7.5 µM; in the data set on Human alphaherpesvirus 3 [8] (setting [16]) it was 13.7 µM. The figures for the MCC in data set [3] and in data set [4] were 100 µM and ≥ 100 µM, respectively. Moreover, the IC50 was 70 µM in the data set on CCRF-CEM (Homo sapiens, CCRF-CEM, 72 h); 96 µM with HeLa [7]; ≥ 159 µM in the data set with L1210 (Mus musculus, L1210, 48 h). Besides, the CC50 in the data set on HEL [5] is > 100 µM.

As to `CCOP(=O)(OCC)[C@@H]1C[C@@H](Cn2ccc(=O)n(C(=O)c3ccccc3)c2=O)ON1C`, the EC50 with Cytomegalovirus [1] (setting [13]) was > 100 µM; in the data set with Cytomegalovirus [2] (setting [14]), > 100 µM; in the data set on Human alphaherpesvirus 3 [6] (setting [15]), 83.6 µM; with Human alphaherpesvirus 3 [8] (setting [16]) it was > 100 µM. Moreover, the MCC is 100 µM in data set [3] and > 100 µM in data set [4]. The IC50 with CCRF-CEM (Homo sapiens, CCRF-CEM, 72 h) was > 200 µM; in the data set on HeLa [7] it was > 200 µM; in the data set on L1210 (Mus musculus, L1210, 48 h), > 200 µM.

As to `CCOP(=O)(OCC)[C@H]1C[C@@H](Cn2c(=O)n(C(=O)c3ccccc3)c(=O)c3ccccc32)ON1C`, the 50% effective concentration (EC50) was > 100 µM in the data set on Cytomegalovirus [1] (setting [13]), > 100 µM in the data set with Cytomegalovirus [2] (setting [14]), 7.7 µM in the data set on Human alphaherpesvirus 3 [6] (setting [15]) and 10.9 µM in the data set with Human alphaherpesvirus 3 [8] (setting [16]). Moreover, the MCC in data set [3] is 100 µM; in data set [4] it was > 100 µM. The IC50 was 74 µM with CCRF-CEM (Homo sapiens, CCRF-CEM, 72 h); > 200 µM with HeLa [7]; > 200 µM with L1210 (Mus musculus, L1210, 48 h).

With `CCOP(=O)(OCC)[C@H]1C[C@@H](Cn2ccc(=O)n(C(=O)c3ccccc3)c2=O)ON1C`, the EC50 is > 100 µM with Cytomegalovirus [1] (setting [13]), > 100 µM with Cytomegalovirus [2] (setting [14]), 65.7 µM with Human alphaherpesvirus 3 [6] (setting [15]) and 88.4 µM in the data set on Human alphaherpesvirus 3 [8] (setting [16]). Moreover, the figures for the MCC in data set [3] and in data set [4] were 100 µM and > 100 µM, respectively. Also, the IC50 with CCRF-CEM (Homo sapiens, CCRF-CEM, 72 h) was > 200 µM; in the data set with HeLa [7], > 200 µM; in the data set with L1210 (Mus musculus, L1210, 48 h) it was > 200 µM.

Regarding `CCOP(=O)(OCC)C1CC(Cn2c(=O)n(C(=O)c3ccccc3F)c(=O)c3ccccc32)ON1Cc1ccccc1` (mixture of isomers), the EC50 in the data set on Cytomegalovirus [1] (setting [13]) is > 20 µM; in the data set with Cytomegalovirus [2] (setting [14]), > 20 µM; with Human alphaherpesvirus 3 [6] (setting [15]), 16.7 µM; with Human alphaherpesvirus 3 [8] (setting [16]) it was 20 µM. In addition, the MCC in data set [3] and in [4] was 100 µM each time. Further, the IC50 is 158 µM in the data set with CCRF-CEM (Homo sapiens, CCRF-CEM, 72 h); > 250 µM in the data set on HMEC-1 (Homo sapiens, HMEC-1); ≥ 250 µM in the data set with HeLa [9] (Homo sapiens, HeLa, 96 h); 155 µM with L1210 (Mus musculus, L1210, 48 h). Moreover, the CC50 in the data set on HEL [5] amounted to 21.4 µM.

Take `CCOP(=O)(OCC)C1CC(Cn2c(=O)n(Cc3cccc(F)c3)c(=O)c3ccccc32)ON1C` (mixture of isomers): the EC50 is > 20 µM in the data set on Cytomegalovirus [1] (setting [13]), 44.7 µM with Cytomegalovirus [2] (setting [14]), 7 µM in the data set with Human alphaherpesvirus 3 [6] (setting [15]) and 27.1 µM in the data set with Human alphaherpesvirus 3 [8] (setting [16]). The MCC in data set [3] was 100 µM; in [4] it was ≥ 100 µM. For the same compound, the IC50 was 77 µM with CCRF-CEM (Homo sapiens, CCRF-CEM, 72 h); 149 µM in the data set on HMEC-1 (Homo sapiens, HMEC-1); 86 µM in the data set with HeLa [9] (Homo sapiens, HeLa, 96 h); 118 µM with L1210 (Mus musculus, L1210, 48 h). In addition, in the data set on HEL [5], the CC50 was found to be 36.8 µM.

`CCOP(=O)(OCC)C1CC(Cn2c(=O)n(Cc3ccc(F)cc3)c(=O)c3ccccc32)ON1Cc1ccccc1` (mixture of isomers; cis): the EC50 in the data set on Cytomegalovirus [1] (setting [13]), in the data set on Cytomegalovirus [2], with Human alphaherpesvirus 3 [6] (setting [15]) and in the data set with Human alphaherpesvirus 3 [8] (setting [16]) was > 4 µM each time. For the same compound, the MCC in the data set with HEL [10] and with HEL [11] was 20 µM throughout. Besides, the IC50 with CCRF-CEM (Homo sapiens, CCRF-CEM, 72 h) is 17 µM; in the data set with HMEC-1 (Homo sapiens, HMEC-1) it was 27 µM; in the data set with HeLa [9] (Homo sapiens, HeLa, 96 h), 17 µM; in the data set on L1210 (Mus musculus, L1210, 48 h), 19 µM.

Consider `CCOP(=O)(OCC)C1CC(Cn2c(=O)n(Cc3cccc(F)c3)c(=O)c3ccccc32)ON1Cc1ccccc1` (mixture of isomers; cis), for which the EC50 in the data set with Cytomegalovirus [1], in the data set with Cytomegalovirus [2], with Human alphaherpesvirus 3 [6] (setting [15]) and with Human alphaherpesvirus 3 [8] (setting [16]) was > 20 µM throughout. Further, the MCC in the data set on HEL [10] worked out at 20 µM; in [4], 100 µM. The IC50 with CCRF-CEM (ccrf-cem) came out at 49 µM; in the data set on HMEC-1 (hmec-1), 204 µM; in the data set with HeLa [9] (Homo sapiens, HeLa, 96 h) it was 73 µM; with L1210 (l1210) it was 89 µM.

In the case of `CCOP(=O)(OCC)C1CC(Cn2c(=O)n(Cc3ccccc3)c(=O)c3ccccc32)ON1Cc1ccccc1` (mixture of isomers; trans), the EC50 in the data set with Cytomegalovirus [1] was ≥ 14.5 µM; in the data set on Cytomegalovirus [2], 13.1 µM; in the data set on Human alphaherpesvirus 3 [6], > 20 µM; with Human alphaherpesvirus 3 [8] it was > 20 µM. Further, the IC50 in the data set on CCRF-CEM (ccrf-cem) was 15 µM; with HeLa [9] (hela), 73 µM; with L1210 (l1210) it was 17 µM. The CC50 with HEL [12] came out at 41.7 µM.

The values are drawn from ChEMBL document CHEMBL3994569, “Synthesis, anti-varicella-zoster virus and anti-cytomegalovirus activity of quinazoline-2,4-diones containing isoxazolidine and phosphonate substructures” (Eur J Med Chem, 2017).
